Experimental data: ChEMBL document CHEMBL1123137 (J Med Chem, 1985)
One block for each molecule: values may come before it.

What was measured:
[1] = HPLC capacity factor (k'); format: ADME
[2] = Molar potency ratio was evaluated at 61 uM
[3] = Molar potency ratio was evaluated at 47 uM
[4] = Maximum increase in coronary flow (percent) of N6-modified adenosines at 27 uM
[5] = Molar potency ratio was evaluated at 27 uM
[6] = Molar potency ratio was evaluated at 107 uM
[7] = Molar potency ratio was evaluated at 50 uM
[8] = Molar potency ratio was evaluated at 46 uM
[9] = Molar potency ratio was evaluated at 37 uM
[10] = Molar potency ratio was evaluated at 18 uM
Albumin = Albumin (Bos taurus, UniProt P02769); experiment: Serum albumin binding; settings: cattle
In short: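 Affinity for bovine serum albumin measured by Hummel–Dreyer method adapted for HPLC. Samples of BSA (0.25–2 g/dL) with 25 μM analogue in 0.1 M NaH2PO4, pH 7.4, were applied to an Aquapore OH-100 column equilibrated with 25 μM analogue in the same buffer. Effluent absorbance was read at 254 nm. Duplicate estimates were made at each of two BSA concentrations, usually 1 and 2 g/dL.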

[11] = Molar potency ratio was evaluated at 35 uM

Chain of Albumin (P02769 whole entry): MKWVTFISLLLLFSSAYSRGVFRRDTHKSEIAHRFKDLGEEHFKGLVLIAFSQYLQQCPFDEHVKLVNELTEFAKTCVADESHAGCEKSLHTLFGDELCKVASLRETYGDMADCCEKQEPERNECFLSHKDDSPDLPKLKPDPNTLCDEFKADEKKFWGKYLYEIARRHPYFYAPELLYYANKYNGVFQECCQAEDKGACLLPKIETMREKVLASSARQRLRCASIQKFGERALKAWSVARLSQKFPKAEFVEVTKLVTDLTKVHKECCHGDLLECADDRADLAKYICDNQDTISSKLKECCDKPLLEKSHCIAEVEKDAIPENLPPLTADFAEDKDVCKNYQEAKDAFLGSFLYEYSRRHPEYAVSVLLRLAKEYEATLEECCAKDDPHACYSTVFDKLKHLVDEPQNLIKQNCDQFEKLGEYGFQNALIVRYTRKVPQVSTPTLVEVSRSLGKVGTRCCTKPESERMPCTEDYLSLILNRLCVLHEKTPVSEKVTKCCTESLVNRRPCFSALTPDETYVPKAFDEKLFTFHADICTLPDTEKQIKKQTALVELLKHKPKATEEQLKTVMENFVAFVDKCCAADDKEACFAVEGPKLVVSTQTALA

SMILES: OC[C@H]1OC(n2cnc3c(NC(c4ccccc4)c4ccccc4)ncnc32)[C@H](O)[C@@H]1O (stereo partly drawn)
k' [1]: 6.11
MPR [2]: 27%

SMILES: CCC(C)(C)Nc1ncnc2c1ncn2C1O[C@H](CO)[C@@H](O)[C@H]1O (stereo partly drawn)
k' [1]: 4.28
MPR [3]: 12%

SMILES: CC(C)(CCc1ccccc1)Nc1ncnc2c1ncn2C1O[C@H](CO)[C@@H](O)[C@H]1O (stereo partly drawn)
k' [1]: 18.7
MPR [7]: 4%

SMILES: OC[C@H]1O[C@@H](n2cnc3c(NC4CCCCCCC4)ncnc32)[C@H](O)[C@@H]1O
k' [1]: 8.8
MPR [9]: 12%
Amount bound (Albumin): 10.1 M/g

SMILES: CC(C)(C)Nc1ncnc2c1ncn2C1O[C@H](CO)[C@@H](O)[C@H]1O (stereo partly drawn)
k' [1]: 2.44
MPR [11]: 7%

Next, values leading:

k' [1]: 4.45
max coronary flow increase [4]: 7%
SMILES: CC(C)(Nc1ncnc2c1ncn2C1O[C@H](CO)[C@@H](O)[C@H]1O)c1ccccc1 (stereo partly drawn)

k' [1]: 19.6
MPR [5]: 0
SMILES: OC[C@H]1OC(n2cnc3c(NC45C[C@H]6C[C@@H](C4)C[C@@H](C5)C6)ncnc32)[C@H](O)[C@@H]1O (stereo partly drawn)

k' [1]: 2.36
MPR [6]: 9%
SMILES: OC[C@H]1OC(n2cnc3c(OCCc4ccccc4)ncnc32)[C@H](O)[C@@H]1O (stereo partly drawn)

k' [1]: 9.29
MPR [8]: 5%
SMILES: CC1(Nc2ncnc3c2ncn3C2O[C@H](CO)[C@@H](O)[C@H]2O)CCCCC1 (stereo partly drawn)

k' [1]: 21
MPR [9]: 8%
SMILES: CC1(C)C2CCC(CNc3ncnc4c3ncn4C3O[C@H](CO)[C@@H](O)[C@H]3O)C1C2 (stereo partly drawn)

k' [1]: 12.2
MPR [10]: 0
SMILES: OC[C@H]1OC(n2cnc3c(NC4C5C[C@H]6C[C@@H](C5)C[C@@H]4C6)ncnc32)[C@H](O)[C@@H]1O (stereo partly drawn)
